Reference: ChEMBL document CHEMBL1133653, “bis(2-(Acylamino)phenyl) disulfides, 2-(acylamino)benzenethiols, and S-(2-(acylamino)phenyl) alkanethioates as novel inhibitors of cholesteryl ester transfer protein” (J Med Chem, 2000)

Tests used:
[1] = target: T1, Cholesteryl ester transfer protein (Homo sapiens, UniProt P11597); test: In vitro concentration required to inhibit 50% of cholesteryl ester transfer protein mediated cholesteryl ester transfer from HDL to VLDL and LDL in human plasma; assay type: cell-free
T1 sequence (P11597 whole entry): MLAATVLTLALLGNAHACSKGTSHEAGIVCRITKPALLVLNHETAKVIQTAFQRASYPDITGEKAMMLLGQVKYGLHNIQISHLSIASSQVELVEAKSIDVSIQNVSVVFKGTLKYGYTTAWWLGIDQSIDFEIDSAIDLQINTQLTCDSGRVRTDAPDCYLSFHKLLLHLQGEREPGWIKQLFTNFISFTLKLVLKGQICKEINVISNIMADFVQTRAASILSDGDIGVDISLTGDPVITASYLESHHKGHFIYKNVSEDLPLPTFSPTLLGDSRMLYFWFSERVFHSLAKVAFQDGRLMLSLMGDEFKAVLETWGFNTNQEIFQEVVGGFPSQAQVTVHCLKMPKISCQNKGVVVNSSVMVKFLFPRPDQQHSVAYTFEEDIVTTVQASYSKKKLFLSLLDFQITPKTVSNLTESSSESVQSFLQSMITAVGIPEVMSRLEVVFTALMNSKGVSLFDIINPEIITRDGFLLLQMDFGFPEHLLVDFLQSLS
Summary of the method: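 Compound dissolved in 1:1 N-methyl-2-pyrrolidinone/PEG 400 and added to human plasma, with organic solvent at 2% final. Plasma then incubated with [3H]CE-labelled HDL at 37 °C for 4 h. ApoB lipoproteins precipitated with dextran sulfate (0.075% final) and MgCl2 (37.5 mM final). Transfer taken as the loss of supernatant HDL radioactivity. IC50 estimated from five-dose response curves.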

[2] = target: T2, Cholesteryl ester transfer protein (Homo sapiens) (UniProt P11597); test: Percent inhibition of cholesteryl ester transfer protein in human plasma at 5 uM; assay type: cell-free
T2 sequence (whole entry): T1 sequence (P11597 whole entry)

Oryctolagus cuniculus [3] = test: In vivo percent inhibition of cholesteryl ester transfer protein was measured 3h after oral administration of 30 mg/kg JW rabbits plasma; assay type: functional
Summary of the method: (§1)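 Male JW rabbits, 11-15 weeks old, dosed orally; plasma taken 3 h post-dose and spun at 11000g for 5 min at 4 °C. Plasma (1.8 µL) diluted to 600 µL in Tris-buffered saline pH 7.4 with 0.1 mg/mL BSA. Incubated 15 h at 37 °C with [3H]CE-HDL and VLDL/LDL, then VLDL/LDL precipitated with dextran sulfate/MgCl2 and supernatant counted. Inhibition expressed relative to vehicle-dosed rabbits.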

[4] = target: T2, Cholesteryl ester transfer protein (Homo sapiens); test: Percent inhibition of cholesteryl ester transfer protein in human plasma at 9 uM; assay type: cell-free
Oryctolagus cuniculus [5] = test: In vivo percent elevation evaluated from the plasma HDL levels in JW rabbits by oral administration of 100 mg/kg once a day for 3 days; assay type: functional
Summary of the method: (§2)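 Male JW rabbits, 11-15 weeks old, N = 5, dosed orally once daily for 3 days. ApoB lipoproteins in plasma precipitated with 13% PEG 6000, and HDL cholesterol measured by enzymatic assay. Elevation expressed relative to vehicle-dosed rabbits.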

Oryctolagus cuniculus [6] = test: In vivo percent elevation evaluated from the plasma HDL levels in JW rabbits by oral administration of 30 mg/kg once a day for 3 days; assay type: functional; summary of the method: as §2
Oryctolagus cuniculus [7] = test: In vivo percent inhibition of cholesteryl ester transfer protein was measured 3h after oral administration of 10 mg/kg JW rabbits plasma; assay type: functional; summary of the method: as §1

Structure (SMILES)	IC50 [1]	other results
CC1(C(=O)Nc2ccccc2OC(=O)Cc2ccccc2)CCCCC1	> 300 µM	–
CC(C)(C)NC(=O)c1ccccc1SSc1ccccc1C(=O)NC(C)(C)C	> 500 µM	–
CC(C)(C)C(=O)Nc1ccccc1SSc1ccccc1NC(=O)C(C)(C)C	13 µM	–
CC(C)(C)C(=O)Nc1cccc(SSc2cccc(NC(=O)C(C)(C)C)c2)c1	> 500 µM	–
CCC(CC)CC1(C(=O)Nc2ccccc2S)CCCCC1	5 µM	inhibition [2]: 50%
CCC(CC)CC1(C(=O)Nc2ccccc2SC(=O)C(C)(C)C)CCCCC1	–	inhibition in vivo at 30 mg/kg (Oryctolagus cuniculus [3]): 32%
CCC(CC)CC1(C(=O)Nc2ccccc2SC(C)=O)CCCCC1	–	inhibition in vivo at 30 mg/kg (Oryctolagus cuniculus [3]): 40%
CC1(C(=O)Nc2ccccc2SSc2ccccc2NC(=O)C2(C)CCCCC2)CCCCC1	8 µM	–
CC(=O)Nc1ccccc1SSc1ccccc1NC(C)=O	500 µM	–
CN(C(=O)C(C)(C)C)c1ccccc1SSc1ccccc1N(C)C(=O)C(C)(C)C	> 300 µM	–
CCCCCCCC(=O)Nc1ccccc1SSc1ccccc1NC(=O)CCCCCCC	21 µM	–
CC(C)(C)C(=O)Nc1ccc(SSc2ccc(NC(=O)C(C)(C)C)cc2)cc1	> 500 µM	–
CCC(=O)Nc1ccccc1SSc1ccccc1NC(=O)CC	180 µM	–
CCC(CC)CC1(C(=O)Nc2ccccc2SC)CCCCC1	> 300 µM	–
CC(C)CCCC1(C(=O)Nc2ccccc2S)CCCCC1	6 µM	–
CCCCCCCC1(C(=O)Nc2ccccc2S)CCCCC1	7 µM	–
CCC(CC)CC1(C(=O)Nc2ccccc2SC(=O)C(C)C)CCCCC1 [DALCETRAPIB]	6 µM	inhibition [4]: 50%; Elevation (Oryctolagus cuniculus [5]): 54%; Elevation (Oryctolagus cuniculus [6]): 27%; inhibition in vivo at 10 mg/kg (Oryctolagus cuniculus [7]): 35%; inhibition in vivo at 30 mg/kg (Oryctolagus cuniculus [3]): 95%
CCCCCCC1(C(=O)Nc2ccccc2S)CCCCC1	6 µM	–
CCCCCC1(C(=O)Nc2ccccc2S)CCCCC1	7 µM	–
CCCCC1(C(=O)Nc2ccccc2S)CCCCC1	9 µM	–
